Experimental data: ChEMBL document CHEMBL1687749, “Beijing genotype of Mycobacterium tuberculosis is significantly associated with high-level fluoroquinolone resistance in Vietnam” (2009)
Values after ≈ are worked out from the molar mass of the structure shown.

Tests used:
Format in all cases: functional
[1] = tested on: Mycobacterium tuberculosis; test: Antimycobacterial activity against fluoroquinolone-resistant Mycobacterium tuberculosis Beijing genotype isolates without carrying multiple mutation and harboring gyrA D94N mutant gene
Outline: (§1)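 Ofloxacin MIC was determined on the first 65 FQ-resistant clinical isolates, and 64 regrew on subculture. Resistance was defined by the WHO 1% proportion method on Lowenstein-Jensen medium with ofloxacin at 2 μg/ml. Mutations were assigned by gyrA/gyrB sequencing and Beijing genotype by spoligotyping. The value is the median MIC per mutation, excluding isolates with multiple mutations or sequencing heteropeaks.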

[2] = tested on: Mycobacterium tuberculosis; test: Antimycobacterial activity against mixture of fluoroquinolone-resistant and sensitive Mycobacterium tuberculosis Beijing genotype isolates carrying heteropeaks upon sequencing at mutation site and harboring gyrB D540D mutant gene
Outline: (§2)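 Ofloxacin MIC was determined on isolates from the first 65 FQ-resistant clinical isolates, screened by the WHO 1% proportion method on Lowenstein-Jensen medium with ofloxacin at 2 μg/ml. Beijing genotype was assigned by spoligotyping.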

[3] = tested on: Mycobacterium tuberculosis; test: Antimycobacterial activity against fluoroquinolone-resistant Mycobacterium tuberculosis Beijing genotype isolates without carrying multiple mutation and harboring gyrA D94A mutant gene; outline: as §1
[4] = tested on: Mycobacterium tuberculosis; test: Antimycobacterial activity against mixture of fluoroquinolone-resistant and sensitive Mycobacterium tuberculosis Beijing genotype isolates carrying heteropeaks upon sequencing at mutation site and harboring gyrA D94G mutant gene; outline: as §2
[5] = tested on: Mycobacterium tuberculosis; test: Antimycobacterial activity against mixture of fluoroquinolone-resistant and sensitive Mycobacterium tuberculosis Beijing genotype isolates carrying heteropeaks upon sequencing at mutation site and harboring gyrA D94Y mutant gene; outline: as §2
[6] = tested on: Mycobacterium tuberculosis; test: Antimycobacterial activity against mixture of fluoroquinolone-resistant and sensitive Mycobacterium tuberculosis Beijing genotype isolates carrying heteropeaks upon sequencing at mutation site and harboring gyrA D94N mutant gene; outline: as §2
[7] = tested on: Mycobacterium tuberculosis; test: Antimycobacterial activity against mixture of fluoroquinolone-resistant and sensitive Mycobacterium tuberculosis Beijing genotype isolates carrying heteropeaks upon sequencing at mutation site and harboring gyrA D94A mutant gene; outline: as §2
[8] = tested on: Mycobacterium tuberculosis; test: Antimycobacterial activity against mixture of fluoroquinolone-resistant and sensitive Mycobacterium tuberculosis Beijing genotype isolates carrying heteropeaks upon sequencing; outline: as §2
[9] = tested on: Mycobacterium tuberculosis; test: Antimycobacterial activity against mixture of fluoroquinolone-resistant and sensitive Mycobacterium tuberculosis Beijing genotype isolates carrying heteropeaks upon sequencing at mutation site and harboring gyrA A90V mutant gene; outline: as §2
[10] = tested on: Mycobacterium tuberculosis; test: Antimycobacterial activity against mixture of fluoroquinolone-resistant and sensitive Mycobacterium tuberculosis Beijing genotype isolates carrying heteropeaks upon sequencing at mutation site and harboring gyrA G88A mutant gene; outline: as §2
[11] = tested on: Mycobacterium tuberculosis; test: Antimycobacterial activity against mixture of fluoroquinolone-resistant and sensitive Mycobacterium tuberculosis Beijing genotype isolates carrying heteropeaks upon sequencing at mutation site and harboring gyrA A90V and D94A mutant genes; outline: as §2
[12] = tested on: Mycobacterium tuberculosis; test: Antimycobacterial activity against fluoroquinolone-resistant Mycobacterium tuberculosis Beijing genotype isolates without carrying multiple mutation and harboring gyrB A90V and T539P mutant genes
[13] = tested on: Mycobacterium tuberculosis; test: Antimycobacterial activity against mixture of fluoroquinolone-resistant and sensitive Mycobacterium tuberculosis Beijing genotype isolates carrying heteropeaks upon sequencing at mutation site and harboring gyrA D94G and D94A mutant genes; outline: as §2
[14] = tested on: Mycobacterium tuberculosis; test: Antimycobacterial activity against mixture of fluoroquinolone-resistant and sensitive Mycobacterium tuberculosis Beijing genotype isolates carrying heteropeaks upon sequencing at mutation site and harboring gyrB D500N mutant gene; outline: as §2
[15] = tested on: Mycobacterium tuberculosis; test: Antimycobacterial activity against mixture of fluoroquinolone-resistant and sensitive Mycobacterium tuberculosis Beijing genotype isolates carrying heteropeaks upon sequencing at mutation site and harboring gyrA A90V and D94G mutant genes; outline: as §2
[16] = tested on: Mycobacterium tuberculosis; test: Antimycobacterial activity against fluoroquinolone-resistant Mycobacterium tuberculosis Beijing genotype isolates without carrying multiple mutation and harboring gyrB D500N mutant gene; outline: as §1
[17] = tested on: Mycobacterium tuberculosis; test: Antimycobacterial activity against fluoroquinolone-resistant Mycobacterium tuberculosis Beijing genotype isolates without carrying mutation; outline: as §1
[18] = tested on: Mycobacterium tuberculosis; test: Antimycobacterial activity against fluoroquinolone-resistant Mycobacterium tuberculosis Beijing genotype isolates without carrying multiple mutation and harboring gyrA D94Y mutant gene; outline: as §1
[19] = tested on: Mycobacterium tuberculosis; test: Antimycobacterial activity against fluoroquinolone-resistant Mycobacterium tuberculosis Beijing genotype isolates without carrying multiple mutation and harboring gyrA A90V mutant gene; outline: as §1
[20] = tested on: Mycobacterium tuberculosis; test: Antimycobacterial activity against mixture of fluoroquinolone-resistant and sensitive Mycobacterium tuberculosis Beijing genotype isolates carrying heteropeaks upon sequencing at mutation site and harboring gyrB A90V and T539P mutant genes; outline: as §2
[21] = tested on: Mycobacterium tuberculosis; test: Antimycobacterial activity against fluoroquinolone-resistant Mycobacterium tuberculosis Beijing genotype isolates without carrying multiple mutation and harboring gyrA D94G mutant gene; outline: as §1
[22] = tested on: Mycobacterium tuberculosis; test: Antimycobacterial activity against fluoroquinolone-resistant Mycobacterium tuberculosis Beijing genotype isolates without carrying multiple mutation and harboring gyrB D540D mutant gene; outline: as §1
[23] = tested on: Mycobacterium tuberculosis; test: Antimycobacterial activity against mixture of fluoroquinolone-resistant and sensitive Mycobacterium tuberculosis Beijing genotype isolates carrying heteropeaks upon sequencing at mutation site and harboring gyrB A90V and D500A mutant genes; outline: as §2

With `CC1COc2c(N3CCN(C)CC3)c(F)cc3c(=O)c(C(=O)O)cn1c23` (stereo not drawn) [OFLOXACIN] the MIC [1] was 12 µg/mL (≈ 33.2 µM), the MIC [2] was 12 µg/mL (≈ 33.2 µM) and the MIC [3] was 8 µg/mL (≈ 22.1 µM). The MIC [4] was 12 µg/mL (≈ 33.2 µM), the MIC [5] was over 12 µg/mL and the MIC [6] was 12 µg/mL (≈ 33.2 µM). For the same compound, the MIC [7] was 8 µg/mL (≈ 22.1 µM), the MIC [8] was 4 µg/mL (≈ 11.1 µM) and the MIC [9] was 8 µg/mL (≈ 22.1 µM). For the same compound, the MIC [10] was 12 µg/mL (≈ 33.2 µM), the MIC [11] was 8 µg/mL (≈ 22.1 µM) and the MIC [12] was over 12 µg/mL. It also gave an MIC [13] of 12 µg/mL (≈ 33.2 µM), an MIC [14] of 4 µg/mL (≈ 11.1 µM) and an MIC [15] of 12 µg/mL (≈ 33.2 µM). The MIC [16] was over 4 µg/mL, the MIC [17] was 4 µg/mL (≈ 11.1 µM) and the MIC [18] was 12 µg/mL (≈ 33.2 µM). The MIC [19] was 8 µg/mL (≈ 22.1 µM), the MIC [20] was over 12 µg/mL and the MIC [21] was 12 µg/mL (≈ 33.2 µM). The MIC [22] was 12 µg/mL (≈ 33.2 µM) and the MIC [23] was 8 µg/mL (≈ 22.1 µM).
